Experimental data reported in PMC7686272 (Angewandte Chemie (International ed. in English), 2020).
Read-outs that look alike come from different tables or passages of the source.

Key:
EGFR L858R/T790M = EGFR L858R/T790M (Homo sapiens, UniProt P00533, L858R/T790M); test: HTRF kinase assay of purified EGFR L858R/T790M; format: biochemical; conditions: for IC50: read-out: IC50 against EGFR L858R/T790M, HTRF assay, purified enzyme
wildtype EGFR = wildtype EGFR (Homo sapiens, UniProt P00533); test: Western blot of total EGFR protein in wildtype EGFR Ba/F3 cells; format: cell-based, murine; conditions: increasing concentrations, 6, 24 and 48 hours
Method in brief: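 Wildtype EGFR Ba/F3 cells exposed to rising test-compound concentrations for 6, 24 and 48 h, then lysed and immunoblotted for total EGFR with tubulin as loading control. Band densitometry was normalised to tubulin and expressed as percent EGFR remaining relative to DMSO control. The same treatment was run in parallel on L858R/T790M Ba/F3 cells.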

[1] = test system: L858R/T790M/C797S EGFR Ba/F3 cells; test: Ba/F3 cell proliferation assay, L858R/T790M/C797S EGFR; format: cell-based, murine
L858R/T790M EGFR = L858R/T790M EGFR (Homo sapiens, UniProt P00533, L858R/T790M); test: Western blot of total EGFR protein in L858R/T790M Ba/F3 cells; format: cell-based, murine; conditions: L858R/T790M Ba/F3, 24 hours, 0.1 μM DDC-01-163; 10 μM pomalidomide, 1 μM JBJ-07-149 or increasing MLN4924
[2] = test system: L858R/T790M/L718Q EGFR Ba/F3 cells; test: Ba/F3 cell proliferation assay, L858R/T790M/L718Q EGFR; format: cell-based, murine
CRBN = CRBN (Homo sapiens, UniProt Q96SW2); test: Cellular CRBN engagement assay; format: cell-based; conditions: restoration of BRD4BD2-GFP signal, Figure 2B
Chain of CRBN (Q96SW2 whole entry, species assumed): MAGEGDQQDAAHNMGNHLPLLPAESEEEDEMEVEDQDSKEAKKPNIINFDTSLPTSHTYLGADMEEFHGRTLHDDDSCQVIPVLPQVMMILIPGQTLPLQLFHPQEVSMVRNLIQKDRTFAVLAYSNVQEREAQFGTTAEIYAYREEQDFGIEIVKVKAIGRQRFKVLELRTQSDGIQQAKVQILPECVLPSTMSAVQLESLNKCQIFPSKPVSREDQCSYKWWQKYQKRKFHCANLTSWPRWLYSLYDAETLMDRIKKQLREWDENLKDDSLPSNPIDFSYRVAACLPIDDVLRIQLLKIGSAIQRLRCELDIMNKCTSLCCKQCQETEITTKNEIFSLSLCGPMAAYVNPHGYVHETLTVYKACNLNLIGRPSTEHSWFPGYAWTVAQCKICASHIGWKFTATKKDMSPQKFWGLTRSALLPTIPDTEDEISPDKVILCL

Row | SMILES | IC50 (EGFR L858R/T790M) [nM] | effect on EGFR protein levels in wildtype Ba/F3 cells (wildtype EGFR) | effect on EGFR degradation by DDC-01-163 (competition / rescue) (L858R/T790M EGFR) | other results
1 | NS(=O)(=O)OC[C@@H]1C[C@@H](n2ccc3c(N[C@H]4CCc5ccccc54)ncnc32)C[C@@H]1O [MLN4924] |  |  | rescue EGFR degradation | 
2 | C=CC(=O)Nc1cc(Nc2nccc(-c3cn(C)c4ccccc34)n2)c(OC)cc1N(C)CCN(C)C [osimertinib, reference compound] |  |  |  | sensitivity of LT/C797S EGFR Ba/F3 cells in cell proliferation assay [1]: resistant; sensitivity of LT/L718Q EGFR Ba/F3 cells in cell proliferation assay [2]: resistant
3 | Nc1cccc2c1C(=O)N(C1CCC(=O)NC1=O)C2=O (stereo not drawn) [pomalidomide] |  |  | prevented EGFR degradation | 

More lines, main results first:

Row | IC50 (EGFR L858R/T790M) [nM] | effect on EGFR protein levels in wildtype Ba/F3 cells (wildtype EGFR) | effect on EGFR degradation by DDC-01-163 (competition / rescue) (L858R/T790M EGFR) | SMILES | other results
4 | 19 | did not affect protein levels |  | O=C1CCC(N2C(=O)c3cccc(NCCOCCOCCOCCN4CCN(c5ccc(-c6ccc7c(c6)C(=O)N(C(C(=O)Nc6nccs6)c6cc(F)ccc6O)C7)cc5)CC4)c3C2=O)C(=O)N1 (stereo not drawn) [JBJ-07-038] | 
5 | 1.1 |  | prevented EGFR degradation | O=C(Nc1nccs1)C(c1ccccc1)N1Cc2ccc(-c3ccc(N4CCNCC4)nc3)cc2C1=O (stereo not drawn) [JBJ-07-149] | sensitivity of LT/C797S EGFR Ba/F3 cells in cell proliferation assay ([1]; L858R/T790M/C797S EGFR Ba/F3 cells): resistant; sensitivity of LT/L718Q EGFR Ba/F3 cells in cell proliferation assay ([2]; L858R/T790M/L718Q EGFR Ba/F3 cells): resistant
6 | 390 | did not affect protein levels |  | O=C1CCC(N2C(=O)c3cccc(NCCOCCOCCOCCN4CCN(c5ccc(-c6ccc7c(c6)C(=O)N(C(C(=O)Nc6nccs6)c6cc(F)ccc6F)C7)cc5)CC4)c3C2=O)C(=O)N1 (stereo not drawn) [JBJ-07-200] | reduction of biochemical activity compared to DDC-01-163 (EGFR L858R/T790M; ratio of IC50 values): 9 fold; reduction of biochemical activity compared to JBJ-07-038 (EGFR L858R/T790M; ratio of IC50 values): 21 fold; cellular CRBN engagement (CRBN): more potent CRBN engagement than JBJ-07-038
